ChEMBL document CHEMBL1138004, “Small molecule antagonists of the CCR2b receptor. Part 2: Discovery process and initial structure-activity relationships of diamine derivatives” (Bioorg Med Chem Lett, 2004)

How the values were obtained:
[1] = biological target: T1, C-C chemokine receptor type 2 (Homo sapiens, UniProt P41597); assay: Concentration required to inhibit [125I]MCP-1 binding to Chemokine receptor 2B
Summary of the method: (§1)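 Radioligand binding with THP-1 cells as the receptor source and human 125I-MCP-1 as the tracer. Inhibition of tracer binding by test compounds was measured.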
Target sequence in this assay (P41597 whole entry): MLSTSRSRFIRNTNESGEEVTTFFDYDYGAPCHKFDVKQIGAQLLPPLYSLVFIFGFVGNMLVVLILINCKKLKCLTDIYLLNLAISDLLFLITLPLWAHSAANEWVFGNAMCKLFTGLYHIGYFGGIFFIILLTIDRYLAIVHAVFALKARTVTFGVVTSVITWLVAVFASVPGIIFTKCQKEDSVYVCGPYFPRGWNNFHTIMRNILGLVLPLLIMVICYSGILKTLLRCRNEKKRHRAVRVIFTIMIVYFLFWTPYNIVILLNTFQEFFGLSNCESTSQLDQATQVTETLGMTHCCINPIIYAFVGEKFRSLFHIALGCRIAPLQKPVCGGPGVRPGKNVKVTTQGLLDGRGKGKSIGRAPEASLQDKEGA

[2] = biological target: T1, C-C chemokine receptor type 2; assay: Inhibition of [125I]MCP-1 binding to Chemokine receptor 2B; not active; summary of the method: as §1
Target sequence in this assay (P41597 whole entry): as above

[3] = biological target: T1, C-C chemokine receptor type 2; conditions: 10 uM
Target sequence in this assay (P41597 whole entry, looked up): as the sequence (P41597 whole entry) above

| Compound | IC50 [1] [µM] | further results |
| --- | --- | --- |
| O=C(CNC(=O)c1ccccc1)NC1CCN(Cc2ccc(Cl)cc2)C1 (stereo not given) | 42 |  |
| O=C(CNC(=O)c1cccc(C(F)(F)F)c1)N[C@H]1CCN(Cc2ccc(Cl)cc2)C1 | 1.2 |  |
| Cc1cccc(C(=O)NCC(=O)NC2CCCN(Cc3ccc(Cl)cc3)C2)c1 (stereo not given) | 17 |  |
| O=C(CNC(=O)c1ccccc1)NC1CCCN(Cc2ccc(Cl)cc2)C1 (stereo not given) |  | IC50 [2]: Not Active |
| O=C(CNC(=O)c1ccccc1)NCC1CCN(Cc2ccc(Cl)cc2)CC1 | 11 |  |
| O=C(CNC(=O)c1cccc(C(F)(F)F)c1)NCC1CCN(Cc2ccc(Cl)cc2)CC1 | 0.7 |  |
| O=C(CNC(=O)c1cccc(C(F)(F)F)c1)NC1CCCN(Cc2ccc(Cl)cc2)C1 (stereo not given) | 0.66 |  |
| O=C(CCNC(=O)c1ccccc1)NCC1CCN(Cc2ccc(Cl)cc2)CC1 | 64 |  |
| Cc1cccc(C(=O)NCC(=O)NC2CCN(Cc3ccc(Cl)cc3)C2)c1 (stereo not given) | 6.9 |  |
| Cc1cccc(C(=O)NCC(=O)NCC2CCN(Cc3ccc(Cl)cc3)CC2)c1 | 5.5 |  |
| Cc1cccc(C(=O)NCC(=O)NCC2CCCN2Cc2ccc(Cl)cc2)c1 (stereo not given) | 14 |  |
| O=C(CCNC(=O)c1ccccc1)NCC1CCCN1Cc1ccc(Cl)cc1 (stereo not given) | 40 |  |
| O=C(CCCC(=O)c1ccccc1)NCC1CCN(Cc2ccc(Cl)cc2)CC1 | 50 |  |
| Cc1csc(C(=O)NNC(=O)CN2CCC(NCCC(c3ccccc3)c3ccccc3)C2)c1 (stereo not given) | 17 |  |
| O=C(CNC(=O)c1cccc(C(F)(F)F)c1)NC[C@@H]1CCCN1Cc1ccc(Cl)cc1 | 3.1 |  |
| O=C(CCNC(=O)c1ccccc1)NC1CCN(Cc2ccc(Cl)cc2)C1 (stereo not given) | 22 |  |
| O=C(CCNC(=O)c1ccccc1)NC1CCCN(Cc2ccc(Cl)cc2)C1 (stereo not given) | 74 |  |
| O=C(CNC(=O)c1cccc(C(F)(F)F)c1)NCC1CCCN1Cc1ccc(Cl)cc1 (stereo not given) | 2.3 |  |
| Cc1csc(C(=O)NNC(=O)CNC2CCN(CCC(c3ccccc3)c3ccccc3)C2)c1 (stereo not given) | 33 |  |
| Cc1csc(C(=O)NNC(=O)CN2CCC(NCc3ccc(Cl)cc3)C2)c1 (stereo not given) | 7.8 |  |
| O=C(CNC(=O)c1cccc(C(F)(F)F)c1)NC[C@H]1CCCN1Cc1ccc(Cl)cc1 | 0.57 |  |
| O=C(CNC(=O)c1ccccc1)NCC1CCCN1Cc1ccc(Cl)cc1 (stereo not given) | 66 |  |
| O=C(CCCC(=O)c1ccccc1)NC1CCN(Cc2ccc(Cl)cc2)C1 (stereo not given) | 11 |  |
| Cc1csc(C(=O)NNC(=O)CNC2CCN(Cc3ccc(Cl)cc3)C2)c1 (stereo not given) | 41 |  |
| O=C(CCCC(=O)c1ccccc1)NCC1CCCN1Cc1ccc(Cl)cc1 (stereo not given) | 19 |  |
| O=C(CNC(=O)c1cccc(C(F)(F)F)c1)NC1CCN(Cc2ccc(Cl)cc2)C1 (stereo not given) | 0.37 |  |
| O=C(CNC(=O)c1cccc(C(F)(F)F)c1)N[C@@H]1CCN(Cc2ccc(Cl)cc2)C1 | 0.18 | inhibition [3]: 49% |
| O=C(CCCC(=O)c1ccccc1)NC1CCCN(Cc2ccc(Cl)cc2)C1 (stereo not given) | 87 |  |
| Cc1csc(C(=O)NNC(=O)CN2CCCC2CNCCC(c2ccccc2)c2ccccc2)c1 (stereo not given) | 26 |  |
